Assay results: ChEMBL document CHEMBL1143049, “Preparation, biological activity and endogenous occurrence of N6-benzyladenosines” (Bioorg Med Chem, 2007)

Tests used:
HL-60 = test: Antitumor activity against human HL60 cells after 72 hrs by Calcein AM assay; format: functional, cell-based; conditions: HL-60, 72 h
In short: (§1)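 Cells grown in DMEM at 37 °C under 5% CO2. Compounds added after 12 h preincubation in 96-well plates, final 0.5-170 μM, with 0.6% final DMSO, then 72 h exposure. Viable cells stained with Calcein AM for 1 h and read at 485/538 nm. IC50 (concentration lethal to 50% of cells) taken from dose-response curves. Run in quadruplicate.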

[1] = molecular target: T1, Histidine kinase 3 (Arabidopsis thaliana) (UniProt Q9C5U1); test: Activation of Arabidopsis thaliana AHK3 cytokinin receptor relative to trans-zeatin; parameters: concentration or dose not given beside the values
T1 sequence (whole entry): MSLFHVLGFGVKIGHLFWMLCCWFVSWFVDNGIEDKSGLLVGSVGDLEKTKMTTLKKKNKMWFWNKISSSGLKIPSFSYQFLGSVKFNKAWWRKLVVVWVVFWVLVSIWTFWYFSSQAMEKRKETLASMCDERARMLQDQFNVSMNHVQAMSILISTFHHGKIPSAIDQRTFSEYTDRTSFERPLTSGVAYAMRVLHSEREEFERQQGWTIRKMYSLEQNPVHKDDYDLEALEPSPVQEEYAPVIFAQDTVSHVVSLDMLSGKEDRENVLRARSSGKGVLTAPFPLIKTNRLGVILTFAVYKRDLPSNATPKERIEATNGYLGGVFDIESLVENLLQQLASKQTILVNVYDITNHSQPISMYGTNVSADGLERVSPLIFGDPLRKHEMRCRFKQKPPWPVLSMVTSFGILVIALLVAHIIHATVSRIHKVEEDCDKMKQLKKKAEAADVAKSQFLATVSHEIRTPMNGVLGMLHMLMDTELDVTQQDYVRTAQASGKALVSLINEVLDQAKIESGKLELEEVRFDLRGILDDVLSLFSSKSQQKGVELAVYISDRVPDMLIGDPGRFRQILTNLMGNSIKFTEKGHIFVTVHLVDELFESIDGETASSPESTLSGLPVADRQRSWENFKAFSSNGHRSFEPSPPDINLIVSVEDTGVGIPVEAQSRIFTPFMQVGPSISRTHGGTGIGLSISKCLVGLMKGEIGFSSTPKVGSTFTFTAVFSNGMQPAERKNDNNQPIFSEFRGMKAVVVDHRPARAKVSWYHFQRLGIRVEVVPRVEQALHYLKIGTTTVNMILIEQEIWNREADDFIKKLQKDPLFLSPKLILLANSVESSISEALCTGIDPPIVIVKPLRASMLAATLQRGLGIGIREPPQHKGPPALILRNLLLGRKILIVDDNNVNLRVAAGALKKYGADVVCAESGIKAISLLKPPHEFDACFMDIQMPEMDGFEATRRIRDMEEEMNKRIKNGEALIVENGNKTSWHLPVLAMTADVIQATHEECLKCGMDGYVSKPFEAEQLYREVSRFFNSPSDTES
In short: (§2)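 E. coli KMI001 carrying pSTV28-AHK3 or pIN-III-AHK4, precultured overnight at 25 °C in M9 + 0.1% casamino acids to OD600 ~1. Diluted 1:600, compound or solvent added, then incubated at 25 °C for 28 h (AHK3) or 17 h (CRE1/AHK4). Supernatant incubated with 4-methylumbelliferyl β-D-galactoside for 1 h at 37 °C and stopped with Na2CO3. Fluorescence read at 365/460 nm. β-galactosidase expressed as nmol 4-MU × OD600⁻¹ × h⁻¹.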

[2] = Antitumor activity against human MCF cells after 72 hrs by Calcein AM assay; format: functional, cell-based; in short: as §1
B16 = test: Antitumor activity against mouse B16 cells after 72 hrs by Calcein AM assay; format: functional, cell-based; conditions: B16, 72 h; in short: as §1
K562 = test: Antitumor activity against human K562 cells after 72 hrs by Calcein AM assay; format: functional, cell-based; conditions: K562, 72 h; in short: as §1
Triticum aestivum [3] = test: Cytokinin activity in wheat assessed as retention of chlorophyll in excised wheat leaves at 0.1 mmol/L relative to 6-Benzylaminopurine by senescence assay; format: functional
In short: (§3)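 Senescence assay measuring chlorophyll retention in excised wheat leaves. DMSO stocks brought to 10^-3 M with water, then diluted in assay medium to a final DMSO of at most 0.2%. Concentrations 10^-4 to 10^-8 M, quintuplicate, repeated at least three times. Response at the optimal concentration normalised to BAP optimum = 100.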

CCRF-CEM = test: Antitumor activity against human CEM cells after 72 hrs by Calcein AM assay; format: functional, cell-based; in short: as §1
HOS = test: Antitumor activity against human HOS cells after 72 hrs by Calcein AM assay; format: functional, cell-based; in short: as §1
[4] = Cytotoxicity against mouse NIH 3T3 cells after 72 hrs by Calcein AM assay; format: cell-based; conditions: NIH3T3, 72 h; in short: as §1
Amaranthus [5] = test: Cytokinin activity in Amaranthus cotyledons assessed as dark induction of betacyanin synthesis at 0.1 mmol/L relative to 6-Benzylaminopurine; format: functional
In short: (§4)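 Dark induction of betacyanin in excised Amaranthus cotyledons. DMSO stock brought to 10^-3 M in water, diluted into assay medium (DMSO ≤0.2%). Tested over 10^-4 to 10^-8 M, five replicates per concentration, assay repeated at least three times. Response at the optimal concentration expressed relative to BAP at its optimum (set to 100).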

Nicotiana tabacum [6] = test: Cytokinin activity in tobacco assessed as stimulation of callus growth at 1 umol/L relative to 6-Benzylaminopurine; format: functional
In short: (§5)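 Stimulation of tobacco callus growth. Compounds dissolved in DMSO, brought to 10^-3 M in water and diluted into medium (DMSO ≤0.2%). Range 10^-4 to 10^-8 M, five replicates per concentration, at least three independent repeats. Activity at the optimal concentration given relative to BAP's optimal response, taken as 100.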

[7] = molecular target: Histidine kinase 4 (Arabidopsis thaliana) (UniProt Q9C5U0); test: Activation of Arabidopsis thaliana CRE1/AHK4 cytokinin receptor relative to trans-zeatin; parameters: concentration or dose not given beside the values; in short: as §2
Sequence of Histidine kinase 4 (Arabidopsis thaliana) (Q9C5U0 whole entry): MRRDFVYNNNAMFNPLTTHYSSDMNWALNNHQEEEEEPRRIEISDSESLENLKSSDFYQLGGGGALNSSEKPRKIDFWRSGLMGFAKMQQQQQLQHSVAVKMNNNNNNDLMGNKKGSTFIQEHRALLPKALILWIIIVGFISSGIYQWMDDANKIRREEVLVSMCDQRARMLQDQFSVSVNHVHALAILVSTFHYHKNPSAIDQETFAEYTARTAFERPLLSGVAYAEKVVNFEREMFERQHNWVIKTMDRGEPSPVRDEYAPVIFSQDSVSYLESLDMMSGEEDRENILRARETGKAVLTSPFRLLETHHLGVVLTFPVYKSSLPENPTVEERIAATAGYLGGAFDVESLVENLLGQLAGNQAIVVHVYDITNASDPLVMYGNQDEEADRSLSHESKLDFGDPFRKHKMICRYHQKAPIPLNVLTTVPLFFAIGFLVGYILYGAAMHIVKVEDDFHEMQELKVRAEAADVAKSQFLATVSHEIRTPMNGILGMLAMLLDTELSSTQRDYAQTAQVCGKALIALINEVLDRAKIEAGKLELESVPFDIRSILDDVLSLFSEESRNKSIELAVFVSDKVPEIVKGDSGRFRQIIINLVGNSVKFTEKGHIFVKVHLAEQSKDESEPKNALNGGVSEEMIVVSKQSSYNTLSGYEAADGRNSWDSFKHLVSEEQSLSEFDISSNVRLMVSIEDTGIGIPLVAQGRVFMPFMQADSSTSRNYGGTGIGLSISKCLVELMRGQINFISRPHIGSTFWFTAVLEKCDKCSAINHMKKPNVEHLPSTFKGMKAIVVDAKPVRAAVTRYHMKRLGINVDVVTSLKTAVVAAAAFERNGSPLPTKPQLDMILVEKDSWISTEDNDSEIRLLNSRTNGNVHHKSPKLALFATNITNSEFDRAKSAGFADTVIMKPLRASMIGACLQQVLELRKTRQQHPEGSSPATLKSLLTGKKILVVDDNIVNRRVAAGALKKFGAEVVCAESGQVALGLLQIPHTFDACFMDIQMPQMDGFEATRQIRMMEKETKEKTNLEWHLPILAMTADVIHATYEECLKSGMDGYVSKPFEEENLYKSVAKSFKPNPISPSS

Amaranthus [8] = test: Cytokinin activity in Amaranthus cotyledons assessed as dark induction of betacyanin synthesis at 0.01 mmol/L relative to 6-Benzylaminopurine; format: functional; in short: as §4
Nicotiana tabacum [9] = test: Cytokinin activity in tobacco assessed as stimulation of callus growth at 0.01 mmol/L relative to 6-Benzylaminopurine; format: functional; in short: as §5
G-361 = test: Antitumor activity against human G361 cells after 72 hrs by Calcein AM assay; format: functional, cell-based; conditions: G-361, 72 h; in short: as §1
Triticum aestivum [10] = test: Cytokinin activity in wheat assessed as retention of chlorophyll in excised wheat leaves at 0.01 mmol/L relative to 6-Benzylaminopurine by senescence assay; format: functional; in short: as §3

COc1cccc(CNc2ncnc3c2ncn3[C@@H]2O[C@H](CO)[C@@H](O)[C@H]2O)c1
IC50 (HL-60): 4.9 µM
Activity [1]: 1.12%
IC50 [2]: > 167 µM
IC50 (B16): > 167 µM
IC50 (K562): > 167 µM
Activity (Triticum aestivum [3]): 209%
IC50 (CCRF-CEM): 7.6 µM
IC50 (HOS): > 167 µM
IC50 [4]: > 167 µM
Activity (Amaranthus [5]): 98%
Activity (Nicotiana tabacum [6]): 92%
Activity [7]: 0.14%

OC[C@H]1O[C@@H](n2cnc3c(NCc4cccc(Cl)c4)ncnc32)[C@H](O)[C@@H]1O
IC50 (HL-60): 0.75 µM
Activity [1]: 2.63%
IC50 [2]: 26.9 µM
Activity (Amaranthus [8]): 139%
IC50 (K562): 27.7 µM
Activity (Triticum aestivum [3]): 72%
IC50 (CCRF-CEM): 1.6 µM
IC50 (HOS): > 167 µM
IC50 [4]: > 167 µM
Activity (Nicotiana tabacum [9]): 96%
IC50 (G-361): > 167 µM
Activity [7]: 0.15%

OC[C@H]1O[C@@H](n2cnc3c(NCc4ccccc4Cl)ncnc32)[C@H](O)[C@@H]1O
IC50 (HL-60): 1.6 µM
Activity [1]: 0.02%
IC50 [2]: > 167 µM
IC50 (B16): > 167 µM
Activity (Amaranthus [8]): 113%
IC50 (K562): 64 µM
Activity (Triticum aestivum [3]): 119%
IC50 (CCRF-CEM): 14.5 µM
IC50 (HOS): > 167 µM
IC50 [4]: > 167 µM
Activity (Nicotiana tabacum [6]): 93%
Activity [7]: 0.04%

OC[C@H]1O[C@@H](n2cnc3c(NCc4cccc(F)c4)ncnc32)[C@H](O)[C@@H]1O
IC50 (HL-60): 0.92 µM
Activity [1]: 0.99%
IC50 [2]: 15.3 µM
Activity (Amaranthus [8]): 92%
IC50 (K562): 7.6 µM
Activity (Triticum aestivum [3]): 220%
IC50 (CCRF-CEM): 4 µM
IC50 (HOS): > 167 µM
IC50 [4]: 84 µM
Activity (Nicotiana tabacum [9]): 91%
IC50 (G-361): > 167 µM
Activity [7]: 0.36%

Cc1cccc(CNc2ncnc3c2ncn3[C@@H]2O[C@H](CO)[C@@H](O)[C@H]2O)c1
IC50 (HL-60): 6.4 µM
IC50 [2]: > 167 µM
IC50 (B16): > 167 µM
Activity (Amaranthus [8]): 96%
IC50 (K562): > 167 µM
Activity (Triticum aestivum [3]): 143%
IC50 (CCRF-CEM): 19.1 µM
IC50 (HOS): > 167 µM
IC50 [4]: > 167 µM
IC50 (G-361): > 167 µM
Activity (Nicotiana tabacum [6]): 90%

OC[C@H]1O[C@@H](n2cnc3c(NCc4ccc(Cl)cc4)ncnc32)[C@H](O)[C@@H]1O
IC50 (HL-60): 1.7 µM
Activity [1]: 0.81%
IC50 [2]: > 167 µM
IC50 (B16): > 167 µM
Activity (Amaranthus [8]): 35%
IC50 (K562): 218 µM
Activity (Triticum aestivum [3]): 104%
IC50 (CCRF-CEM): 10.2 µM
IC50 (HOS): > 167 µM
IC50 [4]: > 167 µM
IC50 (G-361): > 167 µM
Activity (Nicotiana tabacum [6]): 46%
Activity [7]: 0.23%

OC[C@H]1O[C@@H](n2cnc3c(NCc4ccc(Cl)cc4Cl)ncnc32)[C@H](O)[C@@H]1O
IC50 (HL-60): 96.3 µM
IC50 [2]: 127 µM
IC50 (B16): > 167 µM
IC50 (K562): 106 µM
Activity (Triticum aestivum [10]): 5%
IC50 (CCRF-CEM): 86.7 µM
IC50 (HOS): > 167 µM
Activity (Amaranthus [5]): 3%
Activity (Nicotiana tabacum [9]): 70%
IC50 (G-361): 128 µM

OC[C@H]1O[C@@H](n2cnc3c(NCc4ccc(F)cc4)ncnc32)[C@H](O)[C@@H]1O
IC50 (HL-60): 1.2 µM
Activity [1]: 7.67%
IC50 [2]: 21 µM
Activity (Amaranthus [8]): 71%
IC50 (K562): 2.7 µM
Activity (Triticum aestivum [3]): 148%
IC50 (CCRF-CEM): 1.25 µM
IC50 (HOS): 13.2 µM
IC50 [4]: 44.3 µM
IC50 (G-361): > 167 µM
Activity (Nicotiana tabacum [6]): 100%
Activity [7]: 0.39%

COc1ccccc1CNc1ncnc2c1ncn2[C@@H]1O[C@H](CO)[C@@H](O)[C@H]1O
IC50 (HL-60): 2.3 µM
Activity [1]: 0.04%
IC50 [2]: > 167 µM
IC50 (B16): > 167 µM
Activity (Amaranthus [8]): 86%
IC50 (K562): 8.9 µM
Activity (Triticum aestivum [3]): 198%
IC50 (CCRF-CEM): 3.2 µM
IC50 (HOS): > 167 µM
IC50 [4]: 140 µM
Activity (Nicotiana tabacum [9]): 108%
IC50 (G-361): > 167 µM
Activity [7]: 0.12%

OC[C@H]1O[C@@H](n2cnc3c(NCc4ccccc4)ncnc32)[C@H](O)[C@@H]1O [N6-BENZYLADENOSINE]
IC50 (HL-60): 0.94 µM
Activity [1]: 2.53%
IC50 [2]: 5.4 µM
IC50 (B16): > 167 µM
IC50 (K562): 5.5 µM
IC50 (CCRF-CEM): 1.4 µM
IC50 (HOS): > 167 µM
IC50 [4]: 39 µM
IC50 (G-361): > 167 µM
Activity [7]: 0.35%

OC[C@H]1O[C@@H](n2cnc3c(NCc4ccccc4F)ncnc32)[C@H](O)[C@@H]1O
IC50 (HL-60): 3.2 µM
Activity [1]: 2.91%
IC50 [2]: > 167 µM
IC50 (B16): > 167 µM
Activity (Amaranthus [8]): 96%
IC50 (K562): 33.2 µM
Activity (Triticum aestivum [3]): 118%
IC50 (CCRF-CEM): 4.6 µM
IC50 (HOS): > 167 µM
IC50 [4]: > 167 µM
Activity (Nicotiana tabacum [6]): 100%
Activity [7]: 0.12%
